High-throughput results from PubChem BioAssay.
Shown are actives, neighbours in structure and some others; about 2.3% of the full set was active somewhere.
TAAR1 antagonist: human TAAR1 antagonists, primary screen, Fluo-8 calcium fluorescence, CHO RD-HGA16 cells. hit rate 1.5% among 360,000. inhibition, % at 3 µM. Trace amine-associated receptor 1 (Homo sapiens), Q96RJ0. antagonist;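 active means inhibition above a per-plate cutoff, the mean inhibition of test compounds on that plate plus 3 SD, cut at about 49% in these data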
Target sequence (Q96RJ0 whole entry, looked up): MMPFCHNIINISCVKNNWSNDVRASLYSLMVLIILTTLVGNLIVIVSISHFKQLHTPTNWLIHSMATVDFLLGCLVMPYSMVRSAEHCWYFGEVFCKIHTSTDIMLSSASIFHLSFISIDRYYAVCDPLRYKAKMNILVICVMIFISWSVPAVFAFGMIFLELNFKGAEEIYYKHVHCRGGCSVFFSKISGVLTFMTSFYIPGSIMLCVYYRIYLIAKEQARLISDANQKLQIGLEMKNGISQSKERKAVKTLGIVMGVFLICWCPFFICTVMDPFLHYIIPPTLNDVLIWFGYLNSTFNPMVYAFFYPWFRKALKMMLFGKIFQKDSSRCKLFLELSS
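Test system: hTAAR1-expressing CHO RD-HGA16 cells, Gα16-coupled; Probe or stimulus: EC80 β-phenethylamine stimulus; Compound dosing: single nominal final test compound concentration of 3 µM; Timing: 140 s kinetic read after compound, 140 s after agonist; Signal: Fluo-8 calcium-sensitive fluorescence; Measure: % inhibition of agonist calcium response; Controls: DMSO and EC80 PEA controls.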
V1R ag counter: agonists of human V1a receptor, primary screen, counter-screen for OXTR agonist project, fluorescence, CHO-V1R cells; hit rate 0.25% among 320,000; AID 2797, 2010; activation, % at 3 µM; Vasopressin V1a receptor (Homo sapiens), P37288; Fluo-8 calcium fluorescence, agonist mode; 0% DMSO, 100% 3 nM vasopressin;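 active means activation above the mean activation of all tested compounds plus 3 SD, per screening run, cut at about 20% in these data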;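 further: signal is peak over basal fluorescence ratio across a 100 second FLIPR read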
TAAR1 ag: human TAAR1 agonists, primary screen, Fluo-8 calcium fluorescence, CHO RD-HGA16 cells; vehicle wells 0%, saturating PEA agonist 100%; hit rate 0.99% among 360,000; activation, % at 3 µM;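 active means activation above the mean activation of all test compounds in the run plus 3 SD, cut at about 38% in these data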
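Signal – calcium-sensitive Fluo-8 signal, excitation 470-495, emission 515-575 nm · System – RD-HGA16 (CHO) cells co-expressing Gα16 and hTAAR1 · Incubation – 17-24 h seeding, 75 min 37 °C dye, 30 min RT · Compound dosing – 3 µM single concentration · Repeats – no replicates (n 1)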
OXTR potentiator: human OXTR potentiators, primary screen, fluorescence, CHO-OTR cells, Fluo-8 calcium; activation, % at 3 µM; hit rate 0.061% among 320,000; Fluo-8 calcium fluorescence, potentiator mode; 0% = oxytocin EC15, 100% = EC100; AID 2445, 2010;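 active means activation above that plate's cutoff, the mean activation of tested compounds plus 3 SD, cut at about 6.6% in these data, passing the limit was not always enough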
Target sequence (P30559 whole entry, looked up): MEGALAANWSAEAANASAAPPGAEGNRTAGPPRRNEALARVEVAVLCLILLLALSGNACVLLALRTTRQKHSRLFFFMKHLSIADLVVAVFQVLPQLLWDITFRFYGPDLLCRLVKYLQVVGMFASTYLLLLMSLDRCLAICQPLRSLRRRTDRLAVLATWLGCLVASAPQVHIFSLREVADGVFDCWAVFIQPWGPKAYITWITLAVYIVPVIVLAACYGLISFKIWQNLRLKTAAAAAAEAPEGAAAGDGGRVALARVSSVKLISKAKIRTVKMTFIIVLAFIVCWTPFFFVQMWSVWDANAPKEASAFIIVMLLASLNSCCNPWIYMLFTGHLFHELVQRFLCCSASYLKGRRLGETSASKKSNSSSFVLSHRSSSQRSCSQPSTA
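test system = CHO-OTR cells, human receptor | compound = single-point 3.0 µM | schedule = 6 min compound pre-incubation at room temperature, 100 s kinetic read | signal = Fluo-8 no-wash calcium dye fluorescence, excitation 470-495 nm, emission 515-575 nm | repeats = single well per compound, singlicate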
OXTR ag: human OXTR agonists, primary screen, fluorescence, CHO-OTR cells, Fluo-8 calcium; activation, % at 3 µM; Oxytocin receptor (Homo sapiens), P30559; hit rate 0.32% among 320,000; Fluo-8 calcium fluorescence; normalized: DMSO 0%, oxytocin 100%;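 active means activation above the mean of all tested compounds plus 3 SD, cutoff set per screening run, cut at about 20% in these data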;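 further: peak over basal fluorescence ratio from a 100 s FLIPR kinetic read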
OXTR ag confirm: human OXTR agonists, confirmation, fluorescence, CHO-OTR cells, triplicate; shares compounds with OXTR ag; activation, % at 3 µM; hit rate 20% among 390; Fluo-8 calcium fluorescence, agonist; AID 434963, 2010;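 active means mean activation above about 20% derived from the earlier single-dose screen, limit read from the data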;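 further: peak over minimum fluorescence ratio per well during a 100 second FLIPR read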
V1aR counter 3x: V1a receptor agonists, calcium signal, counter-screen for OXTR agonist project, triplicate, fluorescence, CHO-V1R cells; activation, % at 3 µM; shares compounds with OXTR ag; hit rate 10% among 390; Fluo-8 calcium fluorescence;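 active means mean activation over triplicate exceeds the hit threshold set in the earlier primary screen, cut at about 20% in these data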;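 further: peak over basal fluorescence ratio within a 100 second read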
Hits are given with their value; i = inactive; nt = not tested or not shown; ! = repeats disagree.

SMILES	TAAR1 antagonist	V1R ag counter	TAAR1 ag	OXTR potentiator	OXTR ag	OXTR ag confirm	V1aR counter 3x
CCc1ccc(OC(C)C(=O)Nc2ccc(S(=O)(=O)Nc3nccs3)cc2)cc1 (stereo not drawn)	55	i	45	i	20	i	i
CC(=O)OCC(=O)C1CCC2C3CC=C4CC(O)CCC4(C)C3CCC12C (stereo not drawn)	i	i	i	i	i	nt	nt
O=C(Oc1ccc(-c2cn3c(n2)SCC3)cc1)c1ccccc1	i	i	i	i	27	i	i
CCOC(=O)c1[nH]cnc1C(=O)Nc1ccccc1OC	i	i	i	i	i	nt	nt
O=[N+]([O-])c1ccc(NC(=S)NCc2ccc(F)cc2)cc1	i	i	i	i	22.3	i	i
Cn1c(=O)[nH]c2nnc(-c3ccc(Cl)c(Cl)c3)nc2c1=O	i	i	i	i	i	nt	nt
CCc1noc(C)c1C(=O)N(CC)CC(=O)Nc1cc(Cl)ccc1C	i	i	i	i	i	nt	nt
CC(C)CC(N)c1csc(Nc2ccc(C(=O)N(C)Cc3ccccc3)cn2)n1 (stereo not drawn)	i	nt	i	nt	nt	nt	nt
CN(C)Cc1c(O)ccc2oc(Cc3ccccc3)cc12	i	i	i	i	23	i	i
CCN(CC)c1ccc(S(=O)(=O)N2CCOCC2)cc1NC(=O)COC(=O)/C=C/c1ccc(O)c(OC)c1	i	nt	i	nt	nt	nt	nt
Cc1ccc(Oc2ccc(NC(=O)Cn3ccsc3=N)cc2)cc1	i	i	i	i	23	i	i
CC(C)(C)c1ccc(C(=O)CCC(=O)OCC(=O)NCCc2ccc(S(N)(=O)=O)cc2)cc1	62.5	i	i	i	19.8	i	i
CC(C)c1nc2c(s1)CCc1onc(-c3cccc([N+](=O)[O-])c3)c1-2	i	i	i	i	i	nt	nt
Cc1ncc(CN2CCC(CO)(CCOc3ccccc3)CC2)s1	i	i	i	i	20.5	i	i
OC(CNCC1CCCO1)Cn1c2ccc(Cl)cc2c2cc(Cl)ccc21 (stereo not drawn)	i	i	i	i	33	i	i
CCCCCCCCCCCCCCCC[N+](C)(C)CC	79	i	i	i	21	21	i
O=C(Nc1ccc(OC(F)F)c(Cl)c1)Nc1ccc2c(c1)OCO2	i	i	i	i	i	nt	nt
C=CCN1C=CC(=CC=C(C#N)C#N)C=C1	i	i	i	i	23	25	30
COc1ccc(NS(=O)(=O)c2ccc(C(=O)NCC3(N4CCOCC4)CCCCC3)cc2)cc1	i	i	57.4	i	23.8	i	i
O=C(N/N=C/C=C/c1ccccc1[N+](=O)[O-])c1ccncc1	i	i	i	i	i	nt	nt
COc1ccc(CCNC(=O)CNS(=O)(=O)c2ccc(Br)cc2)cc1	i	i	i	i	i	nt	nt
COCCCNC(=O)c1nnn2c1nc(N)c1cc(Cl)ccc12	i	nt	i	nt	nt	nt	nt
CCOC(=O)C(Cc1ccc(O)cc1)NC(=O)CCc1c[nH]c2ccccc12 (stereo not drawn)	i	i	40.3	i	23.2	i	i
Cc1[nH]n(-c2ccccc2)c(=O)c1C(c1cccc([N+](=O)[O-])c1)c1c(C)[nH]n(-c2ccccc2)c1=O	i	i	i	i	24.2	i	i
CCCCC1(c2ccc(F)cc2)NC(=O)N(CC(=O)Nc2ccc(N3CCOCC3)cc2)C1=O (stereo not drawn)	i	i	i	i	21.1	i	i
SMILES	TAAR1 antagonist	V1R ag counter	TAAR1 ag	OXTR potentiator	OXTR ag	OXTR ag confirm	V1aR counter 3x
Cn1c(N)c(C(=O)COC(=O)Cc2ccc(Br)cc2)c(=O)n(C)c1=O	i	i	i	i	i	nt	nt
Cc1ccc2nc(N(CCCN(C)C)C(=O)CCc3ccccc3)sc2c1	i	i	i	i	23.1	i	i
COC(=O)C1=C(C)N(Cc2ccccc2)C(=NCc2ccc(OC)cc2)N[C@H]1c1cccc(F)c1	i	i	i	i	24	i	i
COC(=O)[C@]12C[C@H](CC(=O)N3CCCC3)C(=O)N(CCC3=CCCCC3)C1=C[C@H](C(C)(C)C)O[C@@H]2C	i	nt	i	nt	nt	nt	nt
COC(=O)C1=C(C)N(Cc2ccccc2)C(=NCc2cc(OC)c(OC)c(OC)c2)N[C@H]1c1cccc(F)c1	nt	i	nt	i	21	i	i
CCN1C(=S)SC(=O)C1=C1C=C(C)OC(C)=C1	i	i	i	i	i	nt	nt
Clc1ccc2[nH]c3c(NCCN4CCOCC4)ncnc3c2c1	i	i	i	i	i	nt	nt
FC(F)(F)c1cccc(-c2nc3nc(Cl)c(Cl)nc3[nH]2)c1	nt	i	nt	i	22.3	i	i
CCCCc1c(-c2ccccc2OC)ncn1Cc1ccc(OC)c(Cl)c1	i	nt	i	nt	nt	nt	nt
COc1cc(CNCC(O)c2ccccc2)ccc1OCc1ccc(Cl)nc1 (stereo not drawn)	i	i	39	i	20	i	i
CCCC1(c2ccccc2)NC(=O)N(CC(=O)Nc2cc(C)ccc2OC)C1=O (stereo not drawn)	i	i	i	i	23.7	i	i
NC(=O)C1CCN(S(=O)(=O)c2ccccc2[N+](=O)[O-])CC1	i	i	i	i	i	nt	nt
COc1ccc(OCC(O)CNCCOc2ccccc2OC)c(C(C)(C)C)c1 (stereo not drawn)	i	i	50	i	22	i	i
Cc1ccccc1-c1cc(C(=O)Nc2sc(C(=O)OC(C)C)c(C)c2C#N)c2ccccc2n1	i	i	i	i	21	i	i
Brc1ccc2[nH]c3c(N4CCc5ccccc5C4)ncnc3c2c1	nt	i	nt	i	24	i	i
CCOC(=O)c1c(S(=O)(=O)N(C)Cc2ccccc2)c(C)n(C)c1C	i	i	i	i	i	nt	nt
COc1ccc([C@H]2/C=C\CN(S(=O)(=O)c3cccc4cccnc34)[C@@H](C)C(=O)N2Cc2ccc(F)cc2)cc1	i	i	i	i	i	nt	nt
CC1CC1c1ccc(/C=C(\C#N)C(=O)Nc2ccccc2Cl)o1 (stereo not drawn)	i	i	i	i	i	nt	nt
CC(OC(=O)Cc1c[nH]c2ccccc12)C(=O)N(C)c1ccccc1 (stereo not drawn)	i	i	i	i	i	nt	nt
CCN(CC)CCCNc1nc2ccccc2c2nc(-c3ccncc3)nn12	i	i	i	i	i	nt	nt
CCNC(=O)OC[C@H]1O[C@H](C#Cc2ccc(C(C)(C)C)cc2)C=C[C@H]1O	i	nt	i	nt	nt	nt	nt
CN1CCN(C(=S)c2ccc(OCC(=O)Nc3cccc(C(F)(F)F)c3)cc2)CC1	i	i	i	i	20	i	i
O=C(CCc1ccc(O)cc1)N/N=C/c1coc2ccccc2c1=O	i	i	i	i	i	nt	nt
